Series [1] can be described thus: Half life in human microsomes. It counts as ADME, Microsome.
Series [2] can be described thus: % bound in plasma. It counts as ADME, cell-free. The note with it: read-out: PPB.
The nature of series [3]: Binding affinity to P-glycoprotein.
The target in series [4] is T1, Alpha-2A adrenergic receptor (Homo sapiens, UniProt P08913).
T1 sequence (P08913 whole entry): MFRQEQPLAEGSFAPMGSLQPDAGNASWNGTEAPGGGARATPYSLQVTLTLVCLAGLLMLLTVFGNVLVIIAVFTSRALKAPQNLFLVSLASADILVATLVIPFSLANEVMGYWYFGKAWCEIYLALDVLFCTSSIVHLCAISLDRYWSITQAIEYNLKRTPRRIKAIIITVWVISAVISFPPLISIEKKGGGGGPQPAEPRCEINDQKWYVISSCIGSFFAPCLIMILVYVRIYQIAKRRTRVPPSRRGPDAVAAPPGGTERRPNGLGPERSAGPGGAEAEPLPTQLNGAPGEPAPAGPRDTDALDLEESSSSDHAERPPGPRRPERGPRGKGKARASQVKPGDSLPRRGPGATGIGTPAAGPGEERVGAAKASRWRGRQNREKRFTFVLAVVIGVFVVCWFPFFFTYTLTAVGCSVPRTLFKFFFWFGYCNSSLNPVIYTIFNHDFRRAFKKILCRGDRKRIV
Description: Binding affinity to adrenergic alpha2A receptor.

Series [5] can be described thus: Solubility of the compound in water. It counts as physicochemical.
A further series has as its system Rattus norvegicus. Kind of series: Cognitive enhancing effect in rat assessed as inhibition of scopolamine-induced memory deficit at 10 mg/kg, po by novel object recognition test. Type of series: functional, organism-based. More on the design: dose 10 mg/kg. A digest of the protocol:
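Rats given compound orally at 10 mg/kg; scopolamine-induced memory deficit assessed in a novel object recognition assay.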

Series [6] concerns the target T2, 5-hydroxytryptamine receptor 2C (Homo sapiens, UniProt P28335).
T2 sequence (P28335 whole entry): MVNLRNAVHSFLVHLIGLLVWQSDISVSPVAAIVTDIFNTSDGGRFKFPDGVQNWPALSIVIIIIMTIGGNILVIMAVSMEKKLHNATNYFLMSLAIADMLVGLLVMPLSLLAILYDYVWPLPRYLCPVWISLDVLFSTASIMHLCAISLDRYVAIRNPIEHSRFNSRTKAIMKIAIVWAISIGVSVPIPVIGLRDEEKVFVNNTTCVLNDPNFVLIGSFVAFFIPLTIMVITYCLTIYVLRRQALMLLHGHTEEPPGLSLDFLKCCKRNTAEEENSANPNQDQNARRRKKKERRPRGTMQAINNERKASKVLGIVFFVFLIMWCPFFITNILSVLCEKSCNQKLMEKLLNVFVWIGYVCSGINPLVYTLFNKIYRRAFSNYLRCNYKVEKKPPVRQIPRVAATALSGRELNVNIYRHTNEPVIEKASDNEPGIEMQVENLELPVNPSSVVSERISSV
Description: Binding affinity to 5-HT2C receptor.

For series [7], the target named is 5-hydroxytryptamine receptor 1B (Homo sapiens, UniProt P28222). Kind of series: Binding affinity to 5-HT1B receptor.
Series [8] has as its target T3, 5-hydroxytryptamine receptor 2B (Homo sapiens, UniProt P41595). Kind of series: Binding affinity to 5-HT2B receptor.
In series [9] the target is T3, 5-hydroxytryptamine receptor 2B. Kind of series: Agonist activity at 5-HT2B receptor at 0.1 nM to 10 uM by FLIPR assay. It counts as functional.
Series [10] addresses 5-hydroxytryptamine receptor 7 (Homo sapiens, UniProt P34969). Kind of series: Binding affinity to 5-HT7 receptor.
Series [11] in a line: Half life in rat microsomes. Type of series: ADME, Microsome.
The target of series [12] is T4, 5-hydroxytryptamine receptor 6 (Homo sapiens, UniProt P50406). Description: Antagonist activity at cloned human 5-HT6 receptor expressed in human HeLa cells assessed as inhibition of 5HT-induced cyclic AMP formation. It counts as functional, cell-based.
For series [13], the target named is T4, 5-hydroxytryptamine receptor 6. Kind of series: Displacement of [3H]-LSD from cloned human 5-HT6 receptor expressed in human HeLa cells. Type of series: cell-based. A digest of the protocol: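 Radioligand displacement of [³H]-LSD from cloned human 5-HT6 receptors stably expressed in HeLa cells; compounds tested as HCl salts; Ki values determined in triplicate.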
In general terms: Displacement assays read how much labelled ligand stays bound in the presence of the test substance.

Another series has as its target D(2) dopamine receptor (Homo sapiens, UniProt P14416). Kind of series: Binding affinity to dopamine D2 receptor.
Series [14] addresses 5-hydroxytryptamine receptor 1D (Homo sapiens, UniProt P28221). Description: Binding affinity to 5-HT1D receptor.
For series [15], the target named is T5, 5-hydroxytryptamine receptor 1A (Homo sapiens, UniProt P08908).
T5 sequence (P08908 whole entry): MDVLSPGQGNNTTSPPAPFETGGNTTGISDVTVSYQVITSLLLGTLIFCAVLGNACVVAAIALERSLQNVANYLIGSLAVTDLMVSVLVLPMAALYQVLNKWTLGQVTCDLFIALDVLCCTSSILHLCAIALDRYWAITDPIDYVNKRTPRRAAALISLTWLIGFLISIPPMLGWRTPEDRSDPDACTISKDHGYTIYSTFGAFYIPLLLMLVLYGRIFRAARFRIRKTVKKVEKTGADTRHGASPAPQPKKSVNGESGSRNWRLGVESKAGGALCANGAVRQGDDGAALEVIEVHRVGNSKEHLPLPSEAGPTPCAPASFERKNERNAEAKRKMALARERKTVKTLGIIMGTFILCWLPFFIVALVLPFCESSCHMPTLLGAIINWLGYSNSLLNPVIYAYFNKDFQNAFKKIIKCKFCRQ
Description: Binding affinity to 5-HT1A receptor.

Six compounds from ChEMBL document CHEMBL1641413, “Identification of 3-sulfonylindazole derivatives as potent and selective 5-HT(6) antagonists” (Bioorg Med Chem, 2011) can be followed below.

Each structure is given as a SMILES string. Active and inactive are the calls of the source. No cut-off for these calls is given here. A value given as a limit tells only on which side of the number the result lay.

Chain of 5-hydroxytryptamine receptor 1B (P28222 whole entry): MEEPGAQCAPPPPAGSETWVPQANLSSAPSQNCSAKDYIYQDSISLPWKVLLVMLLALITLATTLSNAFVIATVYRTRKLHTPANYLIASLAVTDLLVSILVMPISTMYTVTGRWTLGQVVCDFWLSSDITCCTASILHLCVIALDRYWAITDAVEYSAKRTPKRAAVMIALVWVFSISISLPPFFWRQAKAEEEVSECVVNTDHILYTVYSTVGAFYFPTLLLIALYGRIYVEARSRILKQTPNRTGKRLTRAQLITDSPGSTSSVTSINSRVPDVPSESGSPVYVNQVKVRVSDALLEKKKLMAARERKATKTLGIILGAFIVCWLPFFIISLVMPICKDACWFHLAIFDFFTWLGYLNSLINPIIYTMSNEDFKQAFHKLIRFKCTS
Chain of 5-hydroxytryptamine receptor 1D (P28221 whole entry): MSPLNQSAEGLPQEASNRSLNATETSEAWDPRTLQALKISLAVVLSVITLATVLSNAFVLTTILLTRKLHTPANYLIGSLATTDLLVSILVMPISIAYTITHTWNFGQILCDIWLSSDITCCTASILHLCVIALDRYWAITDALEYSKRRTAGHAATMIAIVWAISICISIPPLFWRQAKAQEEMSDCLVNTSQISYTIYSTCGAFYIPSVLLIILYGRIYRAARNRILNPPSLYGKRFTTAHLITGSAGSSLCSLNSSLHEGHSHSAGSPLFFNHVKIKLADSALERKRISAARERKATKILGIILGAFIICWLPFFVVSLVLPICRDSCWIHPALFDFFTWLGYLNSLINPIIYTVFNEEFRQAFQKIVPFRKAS
T3 sequence (P41595 whole entry): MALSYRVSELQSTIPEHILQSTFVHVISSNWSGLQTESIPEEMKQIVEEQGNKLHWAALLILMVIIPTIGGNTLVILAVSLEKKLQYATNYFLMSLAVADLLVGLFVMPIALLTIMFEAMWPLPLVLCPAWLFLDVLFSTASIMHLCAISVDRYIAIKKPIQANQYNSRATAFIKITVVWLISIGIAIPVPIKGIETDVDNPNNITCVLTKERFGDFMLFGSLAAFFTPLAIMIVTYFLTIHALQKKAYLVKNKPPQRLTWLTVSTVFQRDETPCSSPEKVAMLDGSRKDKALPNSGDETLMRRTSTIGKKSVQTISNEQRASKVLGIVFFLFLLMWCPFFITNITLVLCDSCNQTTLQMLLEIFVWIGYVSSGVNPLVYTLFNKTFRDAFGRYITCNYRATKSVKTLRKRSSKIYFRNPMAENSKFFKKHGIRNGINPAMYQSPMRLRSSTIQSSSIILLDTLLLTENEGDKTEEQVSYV
Chain of 5-hydroxytryptamine receptor 7 (P34969 whole entry): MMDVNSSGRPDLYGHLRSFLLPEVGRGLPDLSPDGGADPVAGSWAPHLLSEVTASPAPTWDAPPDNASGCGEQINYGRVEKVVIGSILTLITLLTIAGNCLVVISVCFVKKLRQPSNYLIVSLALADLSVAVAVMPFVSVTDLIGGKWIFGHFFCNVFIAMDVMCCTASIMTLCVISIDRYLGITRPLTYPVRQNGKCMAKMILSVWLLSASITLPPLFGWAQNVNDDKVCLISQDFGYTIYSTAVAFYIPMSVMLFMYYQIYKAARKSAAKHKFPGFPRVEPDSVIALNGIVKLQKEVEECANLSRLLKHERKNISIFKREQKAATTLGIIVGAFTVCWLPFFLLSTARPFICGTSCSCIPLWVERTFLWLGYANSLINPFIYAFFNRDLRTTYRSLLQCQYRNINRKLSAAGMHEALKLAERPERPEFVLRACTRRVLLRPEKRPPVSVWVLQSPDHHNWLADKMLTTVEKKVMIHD
Chain of D(2) dopamine receptor (P14416 whole entry): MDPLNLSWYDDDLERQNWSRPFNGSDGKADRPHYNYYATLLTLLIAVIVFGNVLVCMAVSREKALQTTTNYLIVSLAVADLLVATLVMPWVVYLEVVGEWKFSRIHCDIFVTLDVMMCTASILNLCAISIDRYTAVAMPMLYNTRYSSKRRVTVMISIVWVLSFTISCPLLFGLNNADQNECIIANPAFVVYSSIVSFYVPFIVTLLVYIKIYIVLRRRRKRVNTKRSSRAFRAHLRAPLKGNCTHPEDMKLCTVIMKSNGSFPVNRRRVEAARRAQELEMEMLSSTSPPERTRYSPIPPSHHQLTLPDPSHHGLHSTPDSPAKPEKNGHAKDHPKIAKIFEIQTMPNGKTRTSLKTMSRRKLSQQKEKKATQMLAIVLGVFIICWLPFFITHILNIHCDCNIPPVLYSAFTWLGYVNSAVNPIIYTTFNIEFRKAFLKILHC
T4 sequence (P50406 whole entry): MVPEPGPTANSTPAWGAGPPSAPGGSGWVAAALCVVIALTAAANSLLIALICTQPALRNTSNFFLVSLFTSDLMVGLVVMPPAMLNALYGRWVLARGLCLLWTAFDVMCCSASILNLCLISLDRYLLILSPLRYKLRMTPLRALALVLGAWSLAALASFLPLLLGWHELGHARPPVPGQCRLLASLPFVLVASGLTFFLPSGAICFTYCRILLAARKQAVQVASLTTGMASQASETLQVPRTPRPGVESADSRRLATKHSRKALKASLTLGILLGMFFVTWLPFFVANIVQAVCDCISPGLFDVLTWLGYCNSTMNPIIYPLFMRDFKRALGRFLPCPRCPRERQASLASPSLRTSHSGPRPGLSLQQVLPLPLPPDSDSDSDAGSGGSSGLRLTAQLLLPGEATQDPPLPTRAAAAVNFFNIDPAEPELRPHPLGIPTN

For the compound `Cl.O=C(Nc1ccc2[nH]nc(S(=O)(=O)c3cccc4ccccc34)c2c1)C1CCNCC1`, the half-life in [1] and in series [11] was above 30 min throughout. Besides, the fraction unbound in [2] was above 0.2. Also, the outcome in [3] and in series [9] was inactive. Further, the Ki (commonly a dissociation constant, usually derived from enzyme kinetics or from competition with a known ligand) in [4] is above 5000 nM; in [6] it was above 5000 nM; in series [7], above 5000 nM; in series [8] it was 33 nM; in series [10], above 5000 nM; in series [13], 1.1 nM. The Ki was above 5000 nM at D(2) dopamine receptor, 1340 nM in [14] and 3010 nM in series [15]. Moreover, the solubility – broadly, the dissolved amount per volume that the medium holds – in series [5] was above 100 µg/mL. In the series with Rattus norvegicus, the inhibition entry is “Active”. Also, the IC50 (as a rule, the concentration at which inhibition is half-maximal) in [12] came out at 8.2 nM.

In the case of `Cl.O=S(=O)(c1ccc2ccccc2c1)c1n[nH]c2ccc(NC3CCNCC3)cc12`, the half-life in series [1] and in series [11] was above 30 min in each case. The fraction unbound in [2] is above 0.2. Further, the result in [3] and in series [9] was inactive. Further, the Ki in series [4] is above 5000 nM; in [6], above 5000 nM; in [7] it was above 5000 nM; in series [8], 675 nM; in series [10] it was above 5000 nM; in [13] it was 0.6 nM. The Ki on D(2) dopamine receptor is above 5000 nM; in [14] it was above 5000 nM; in [15], 4350 nM. The compound also had a solubility in series [5] above 100 µg/mL. The half-inhibitory concentration (IC50) in series [12] worked out at 16 nM.

For the compound `Cl.NCCC(=O)Nc1ccc2[nH]nc(S(=O)(=O)c3cccc4ccccc34)c2c1`, the half-life in series [1] and in series [11] was above 30 min in each case. Besides, the fraction unbound in series [2] was above 0.2. The result in series [3] and in [9] was inactive. In addition, the inhibition constant (Ki) was above 5000 nM in series [4]; 573 nM in [6]; above 5000 nM in series [7]; 344 nM in series [8]; above 5000 nM in series [10]; 1.5 nM in [13]. Further, the inhibitory constant (Ki) (on D(2) dopamine receptor; in series [14]; in [15]) was above 5000 nM each time. The compound also had a solubility in series [5] above 100 µg/mL. For the same compound, the IC50 in series [12] turned out to be 3.8 nM.

For `Cl.O=S(=O)(c1cccc(Cl)c1)c1n[nH]c2ccc(NC3CCNCC3)cc12`, the half-life in [1] and in series [11] was above 30 min in each case. The fraction unbound in series [2] was above 0.2. In addition, the result in [3] and in series [9] was inactive. Moreover, the Ki was above 5000 nM in series [4]; 2430 nM in series [6]; 1660 nM in series [7]; 155 nM in [8]; 3220 nM in [10]; 1 nM in series [13]. The results for the inhibitory constant (Ki) (on D(2) dopamine receptor; in series [14]; in series [15]) were above 5000 nM, 410 nM and 455 nM, respectively. This compound showed a solubility in series [5] above 100 µg/mL. In [12], the IC50 worked out at 12 nM.

As to `CC(C)c1ccc(S(=O)(=O)c2n[nH]c3ccc(NC4CCNCC4)cc23)cc1.Cl`, the half-life in series [1] and in series [11] was above 30 min in each case. In addition, in series [2], the fraction unbound was above 0.2. Also, the outcome in series [3] and in series [9] was inactive. Moreover, the inhibition constant Ki is above 5000 nM in series [4]; 1770 nM in [6]; 2730 nM in [7]; 1760 nM in series [8]; above 5000 nM in [10]; 1 nM in series [13]. The inhibition constant Ki at D(2) dopamine receptor is above 5000 nM; in series [14], 1500 nM; in series [15], 859 nM. Besides, the solubility in [5] is above 100 µg/mL. The IC50 in series [12] was determined as 14 nM.

As to `Cl.O=S(=O)(c1cccc2ccccc12)c1n[nH]c2ccc(NC3CCNCC3)cc12`, the half-life in [1] and in series [11] was above 30 min throughout. For the same compound, the fraction unbound in series [2] was above 0.2. Moreover, the result in series [3] and in series [9] was inactive. The inhibition constant (Ki) in series [4] was above 5000 nM; in [6], above 5000 nM; in series [7] it was above 5000 nM; in series [8], 675 nM; in [10], 3970 nM; in series [13] it was 0.7 nM. Further, the inhibition constant Ki (at D(2) dopamine receptor; in series [14]; in series [15]) was above 5000 nM throughout. The solubility in [5] was above 100 µg/mL. Also, the inhibition entry with Rattus norvegicus is “Active”. Also, the half-inhibitory concentration (IC50) in series [12] stood at 15 nM.
